Assay outcomes: PubChem BioAssay, Sanford-Burnham Center for Chemical Genomics
The list is a sample of the results.
Apaf1 activ: activators of human Apaf-1 apoptosome, primary screen, biochemical, DEVD-Rh110 fluorescence, uHTS; Apaf-1 apoptosome caspase-3 activation; stronger effect = lower value; hit rate 0.31% among 330,000; Apoptotic protease-activating factor 1 (Homo sapiens), O14727; activity change, negative = activation, % at 20 µM;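 active = activity change at or below -40% at 20 µM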
Target sequence (O14727 whole entry, looked up): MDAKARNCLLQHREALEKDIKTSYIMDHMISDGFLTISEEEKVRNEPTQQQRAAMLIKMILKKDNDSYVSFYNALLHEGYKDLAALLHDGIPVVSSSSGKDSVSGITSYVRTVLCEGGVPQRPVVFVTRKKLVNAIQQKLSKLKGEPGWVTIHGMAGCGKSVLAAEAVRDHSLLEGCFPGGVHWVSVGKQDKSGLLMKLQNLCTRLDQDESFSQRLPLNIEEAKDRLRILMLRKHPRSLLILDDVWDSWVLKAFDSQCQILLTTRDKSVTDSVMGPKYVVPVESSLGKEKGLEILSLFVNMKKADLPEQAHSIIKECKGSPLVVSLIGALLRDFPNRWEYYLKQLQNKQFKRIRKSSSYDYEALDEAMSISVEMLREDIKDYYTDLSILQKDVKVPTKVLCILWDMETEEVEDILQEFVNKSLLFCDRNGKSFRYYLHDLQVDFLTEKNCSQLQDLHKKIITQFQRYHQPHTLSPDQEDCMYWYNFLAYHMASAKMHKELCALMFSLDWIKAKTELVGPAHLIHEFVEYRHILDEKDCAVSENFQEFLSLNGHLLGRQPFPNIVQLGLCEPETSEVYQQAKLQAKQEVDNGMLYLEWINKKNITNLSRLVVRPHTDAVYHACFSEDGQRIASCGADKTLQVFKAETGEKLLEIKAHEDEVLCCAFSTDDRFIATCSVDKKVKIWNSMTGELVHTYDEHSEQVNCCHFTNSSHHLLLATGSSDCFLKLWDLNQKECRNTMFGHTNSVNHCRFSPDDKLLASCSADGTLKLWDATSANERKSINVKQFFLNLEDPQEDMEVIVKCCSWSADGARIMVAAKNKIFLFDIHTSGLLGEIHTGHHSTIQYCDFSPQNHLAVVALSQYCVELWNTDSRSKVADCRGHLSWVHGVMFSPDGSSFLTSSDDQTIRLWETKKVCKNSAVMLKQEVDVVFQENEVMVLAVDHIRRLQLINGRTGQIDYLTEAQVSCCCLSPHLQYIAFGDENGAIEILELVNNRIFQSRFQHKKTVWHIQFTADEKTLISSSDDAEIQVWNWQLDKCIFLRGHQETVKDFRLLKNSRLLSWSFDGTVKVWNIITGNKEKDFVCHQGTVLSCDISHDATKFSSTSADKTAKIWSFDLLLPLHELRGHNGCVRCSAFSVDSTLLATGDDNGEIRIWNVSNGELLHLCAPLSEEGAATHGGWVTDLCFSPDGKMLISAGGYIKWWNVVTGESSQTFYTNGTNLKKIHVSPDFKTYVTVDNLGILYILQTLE
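System: Reconstituted apoptosome of Apaf-1, cytochrome c, caspase-9, procaspase-3 | Reagent: dATP, cytochrome c, and (Z-DEVD)2-Rh110 caspase-3 substrate | Times: 30 min compound preincubation and 50 min reaction, both room temperature | Detection: Caspase-3-released Rh110 fluorescence, 540 nm emission, 480 nm excitation | Measure: Caspase-3 activity via Apaf-1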
Rh110 act interf: Rh110 fluorescence interference by putative Apaf-1 activators, confirmation, artefact control for Apaf-1 activator project, biochemical, 20 µM; shares compounds with Apaf1 activ; quenched caspase reaction, Ex480/Em540; fluorescence interference (activity change), % at 20 µM, hits read low; 980 tested, under 10 active; AID 504616, 2011;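 active = mean activity change at or below -40% when tested at 20 µM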
Apaf-1 act conf: Apaf-1 activators, single-dose retest, confirmation, biochemical, fluorescence, DEVD-Rh110, 20 µM; shares compounds with Apaf1 activ; reconstituted apoptosome caspase-3 activity; stronger effect = lower value; activity change, negative = activation, % at 20 µM; hit rate 5% among 980; AID 504617, 2011;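 active = mean activity change at or below -40%, meaning activation of 40% or more, at 20 µM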
Fluor interf act: fluorescence interference of Apaf-1 activator hits, dose response, artefact control for Apaf-1 activator project; EC50, µM; fluorescence interference counterscreen, Apaf-1 activator assay; AID 588592, 2011; shares compounds with Apaf1 activ; 55 tested, under 10 active; call rule not given here
Large screens that a line does not name were inactive (follow-up assays come after a bar, where shown).

CCc1ccc(OCC(O)CN2CCC(CN3C(=O)c4cccc5cccc(c45)C3=O)CC2)cc1 (stereo unspecified)	none
CN(C)CCC(c1ccc(Br)cc1)c1ccccn1 (stereo unspecified)	none
O=C(NC1CC2CCCC(C1)N2S(=O)(=O)c1ccccc1)c1ccco1 (stereo unspecified)	none
COc1ccc(NC(=O)CC2Nc3cccc4cccc(c34)NC2=O)cc1 (stereo unspecified)	none
Cc1ccc(NC(=O)C2CCN(C(=O)[C@@H]3Cc4ccccc4CN3)CC2)c(C)c1	Apaf1 activ -72 | Rh110 act interf inactive | Apaf-1 act conf inactive
O=c1ccc2cc3c([nH]c4ccc(Br)cc43)oc-2c1O	none
NC1=Nc2cccc3cccc1c23	none
COc1ccc(-c2cc(C)no2)cc1S(=O)(=O)NCCc1ccco1	Apaf1 activ -382.3 | Rh110 act interf inactive | Apaf-1 act conf inactive
Nc1ccc(N2CCCCCC2)cc1	none
COCCCNC(=O)c1ccc2c3c(onc13)-c1ccccc1C2=O	none
Cc1noc(C)c1C(=O)Nc1ccc(F)cc1F	Apaf1 activ -71 | Rh110 act interf inactive | Apaf-1 act conf inactive
O=C1c2cc(F)ccc2-n2c1nc1ccccc1c2=O	none
COc1ccc(N2CCN(Cc3nc4scc(-c5ccccc5)c4c(=O)[nH]3)CC2)cc1	none
COc1ccc(C2C(C#N)=C(N)OC(C(C)(C)C)=C2C#N)cc1OC (stereo unspecified)	Apaf1 activ -50.5 | Rh110 act interf inactive | Apaf-1 act conf inactive
O=C(C[n+]1cccc(C(=O)N/N=C/c2ccc(Br)cc2)c1)c1ccccc1	none
CC(=O)Nc1ccc(S(=O)(=O)NC2(C(F)(F)F)NC(=O)N(c3ccc(Cl)cc3)C2=O)cc1 (stereo unspecified)	Apaf1 activ -58
Cc1oc2c(c1C(=O)c1ccccc1)C(=O)C(=O)c1ccccc1-2	none
O=C1c2ccccc2-c2nnc(-c3ccc(O)cc3)cc21	none
CCNc1ccccc1CP(=O)(c1ccccc1)c1ccccc1O (stereo unspecified)	none
COc1cccc2cc(C(=O)NCc3ccc(Cl)cc3)c(=N)oc12	none
C#CCOCCOCCOCCNc1nc(N2CCOCC2)nc(N2CCN(C(=O)CCCCCCCCCCNC(=O)[C@H](CO)n3cc(CCCCCN)nn3)CC2)n1	none
CC1=NN(c2cccc(Cl)c2)C(=O)C1	none
Oc1ccc(NCc2ccccc2OCc2ccccc2F)cc1	none
COC(=O)Nc1nnc(COc2ccccc2)s1	Apaf1 activ -573 | Rh110 act interf inactive | Apaf-1 act conf inactive
COC(=O)C1=C(C)N(Cc2ccccc2)C(=NCc2ccccc2)N[C@H]1c1cccc(C(F)(F)F)c1	none
COc1cccc2sc(N(CCN(C)C)C(=O)c3ccc4c(c3)CCCC4)nc12	none
Clc1ccccc1-c1nn2c(-c3ccncc3)nnc2s1	none
Cc1cc(C(=O)OCC(=O)Nc2ccccc2C#N)c(C)o1	Apaf1 activ -45.5 | Rh110 act interf inactive | Apaf-1 act conf inactive
CC1=C(CC(=O)c2ccccc2)C(=O)c2ccccc2C1=O	none
N=c1n(CC(=O)c2ccc(Br)s2)c2ccccc2n1Cc1ccccc1	none
COC(=O)CCC(=O)OC1(C)C(=O)C=C2C=C(C3CC3)N(CCN3CCOCC3)C=C2C1=O (stereo unspecified)	none
CN(C)CCOc1ccc(-c2c(-c3ccccc3)sc3ccccc23)cc1	none
Cc1ccc(-n2nc3ccc(N)cc3n2)cc1C	none
CN(C)c1ncc(C2=C(Cl)C(=O)C(N3CCCC3)=C(Cl)C2=O)s1	none
CSc1nncc(/C(C)=N\Nc2cccc(C)c2)n1	none
CC(C)C[C@@H]1CN=C(N)N1C[C@@H]1CCCN1C[C@H](C)N1C[C@@H](Cc2ccccc2)N(CCCC2CCCC2)C1=N	none
O=C(Nc1ccc(Oc2ccccc2)cc1)C1CCN(c2c3c(nc4ncnn24)CCC3)CC1	none
CN(C)c1cccc2c1c(NS(=O)(=O)c1cn(C)cn1)nn2C	none
Cc1cc(NC(=O)CSCC(=O)Nc2ccc(C)c(C)c2)no1	none
